{"data": "Measured values gathered from unrelated publications", "target": "Insulin receptor-related protein (INSRR, Homo sapiens, UniProt P14616)", "note": "Each line is one published result; the experiments were not run side by side."}
{"SMILES": "COc1cc(Nc2ncc(F)c(Nc3ccc4c(n3)NC(=O)C(C)(C)O4)n2)cc(OC)c1OC", "read-out": "binding", "method": "competition with immobilised ligand", "tested at": "10 µM", "endpoint": "inhibition", "result": "53%"}
{"SMILES": "Cn1cc(-c2cc(F)cc(N3CCn4c(cc5c4CCCC5)C3=O)c2CO)cc(Nc2ccc(N3CCN(C4COC4)CC3)cn2)c1=O", "read-out": "enzyme activity", "mode": "inhibitor", "tested at": "0.1 µM", "endpoint": "inhibition", "result": "15%"}
{"SMILES": "C#Cc1n[nH]c2c(-c3cn(C(C)c4ccccn4)c(=O)[nH]c3=O)cc(F)cc12 (centres unmarked)", "read-out": "enzyme activity", "mode": "inhibitor", "tested at": "1 µM", "endpoint": "inhibition", "result": "0.7%"}
{"SMILES": "COc1ncccc1-c1cnn2ccc(N3CCN(C(=O)OC(C)C)CC3)nc12", "read-out": "binding", "method": "competition with immobilised ligand", "tested at": "1 µM", "endpoint": "remaining binding", "result": "96%"}
{"SMILES": "Cc1nn(C)cc1-c1nc2c(N3CCN(Cc4ccc(Cl)cc4)CC3)c(Cl)cnc2[nH]1", "read-out": "binding", "method": "competition with immobilised ligand", "tested at": "1 µM", "endpoint": "remaining binding", "result": "100%"}
{"SMILES": "C#Cc1n[nH]c2c(-c3cn([C@@H](C)c4ccccc4)c(=O)[nH]c3=O)cc(F)cc12", "read-out": "enzyme activity", "mode": "inhibitor", "tested at": "0.1 µM", "endpoint": "inhibition", "result": "6.9%"}
{"SMILES": "Cn1cc(-c2cccc(N3CCc4c(sc5c4CC(C)(C)C5)C3=O)c2CO)cc(Nc2ccncn2)c1=O", "read-out": "enzyme activity", "mode": "inhibitor", "tested at": "1 µM", "endpoint": "inhibition", "result": "2%"}
{"SMILES": "O=c1[nH]c2ccccc2n1C1CCN(Cc2ccc(-c3[nH]c4cc5ncnc5cc4nc3-c3ccccc3)cc2)CC1", "read-out": "cell-free assay", "tested at": "0.5 µM", "endpoint": "remaining signal", "result": "101%"}
{"SMILES": "Nc1ncc(-c2nc(N3CCOCC3)nc(N3CCOCC3)n2)c(C(F)F)n1", "read-out": "binding", "method": "competition with immobilised ligand", "tested at": "10 µM", "endpoint": "remaining binding", "result": "80%"}
{"SMILES": "CC(C)(C)c1cc(C=C(C#N)C#N)cc(Br)c1O", "read-out": "enzyme activity", "mode": "inhibitor", "tested at": "0.5 µM", "endpoint": "remaining activity", "result": "103%"}
{"SMILES": "Cn1cncc1[C@](O)(COc1ccc(C#N)cc1-c1ccc(OC(F)(F)F)cc1)c1ccc(C#N)cc1", "read-out": "cell-free assay", "method": "competition with immobilised ligand", "tested at": "1 µM", "endpoint": "remaining binding", "result": "93%"}
